# Data: ChEMBL document CHEMBL3351262, “Design and synthesis of new benzimidazole-carbazole conjugates for the stabilization of human telomeric DNA, telomerase inhibition, and their selective action on cancer cells” (J Med Chem, 2014)
# Activity calls are given as the source filed them. No cut-off for these calls is given here.
# Legend:
# [1] = Binding affinity to human Hum21 [5'-G3(T2AG3)3-3'] G-quadruplex DNA at 0.4 uM in 10 mM pH 7.4 Tris-Hcl buffer containing 0.1 mM EDTA and 0.1 mM NaCl by fluorescence spectroscopy
# [2] = Binding affinity to human Hum21 [5'-G3(T2AG3)3-3'] G-quadruplex DNA at 0.4 uM in 10 mM pH 7.4 Tris-Hcl buffer containing 0.1 mM EDTA and […] by fluorescence spectroscopy
# Calf thymus DNA [3] = test: Binding affinity to calf thymus DNA at 0.4 uM in 10 mM pH 7.4 Tris-Hcl buffer containing 0.1 mM EDTA and 40 mM NaCl by fluorescence spectroscopy; assay type: nucleic-acid assay; conditions: Bos taurus
# Outline: (§1)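 CT DNA was in the same Tris/EDTA buffer with 40 mM NaCl. 0.4 μM ligand was titrated with preformed DNA, incubated 10 min at 20 °C, and excited at 300 or 330 nm. Kd and binding stoichiometry n came from the emission titration.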
# [4] = Displacement of thiazole orange from human Hum21 [5'-G3(T2AG3)3-3'] G-quadruplex DNA in presence of 10 mM pH 7.4 Tris-Hcl buffer containing 0.1 mM EDTA and […] by fluorescent intercalator displacement assay
# [5] = Displacement of thiazole orange from calf thymus double stranded DNA in presence of 10 mM pH 7.4 Tris-Hcl buffer containing 0.1 mM EDTA and […] by fluorescent intercalator displacement assay; parameters: species or system Bos taurus
# [6] = Displacement of thiazole orange from telomeric duplex DNA (unknown origin) in presence of 10 mM pH 7.4 Tris-Hcl buffer containing 0.1 mM EDTA and […] by fluorescent intercalator displacement assay
# Homo sapiens [7] = species: Homo sapiens; test: Binding affinity to human Hum21 [5'-G3(T2AG3)3-3'] G-quadruplex DNA in 10 mM pH 7.4 Tris-Hcl buffer containing 0.1 mM EDTA and […] by CD spectroscopy
# Homo sapiens [8] = species: Homo sapiens; test: Induction of formation of human Hum21 [5'-G3(T2AG3)3-3'] G-quadruplex DNA at [compound]/[DNA] ratio of 5 in 10 mM pH 7.4 Tris-Hcl buffer containing 0.1 mM EDTA and […] by CD spectroscopy
# Outline: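 Hum21 was folded in the presence of ligand at the stated [L]:[DNA] ratio in 10 mM Tris-HCl pH 7.4, 0.1 mM EDTA, 0.1 M KCl or NaCl. Annealing was 95 °C for 5 min with slow cooling to 24 °C over 24 h. Topology was read from CD spectra recorded at 20 °C.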
# Homo sapiens [9] = species: Homo sapiens; test: Binding affinity to human Hum21 [5'-G3(T2AG3)3-3'] G-quadruplex DNA assessed as change in melting temperature in 10 mM pH 7.4 Tris-Hcl buffer containing 0.1 mM EDTA and 0.1 mM NaCl […] (reference value: 7 to 10 degC)
# Homo sapiens [10] = species: Homo sapiens; test: Binding affinity to human Hum21 [5'-G3(T2AG3)3-3'] G-quadruplex DNA assessed as change in melting temperature in 10 mM pH 7.4 Tris-Hcl buffer containing 0.1 mM EDTA and […] measured after 12 hrs by UV-Vis absorption sperctrometry (reference value: 7 to 13 degC)
# Homo sapiens [11] = species: Homo sapiens; test: Stabilization of 32P-ATP labeled human Hum21 [5'-G3(T2AG3)3-3'] G-quadruplex DNA assessed as protection against S1 nuclease-mediated degradation at 2.5 to 5 uM pre-incubated for 4 hrs before S1 nuclease addition by PAGE method
# Outline: (§2)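 5′-32P-labelled Hum21 was mixed with cold DNA and annealed in KCl; lanes were run in 50 mM KCl. G4 DNA was pre-incubated with ligand for 4 h. 2 μM DNA was digested with 20 U S1 nuclease for 2 min, quenched with acetate/CT DNA/EDTA stop buffer, and ethanol precipitated. Products ran on a 15% polyacrylamide urea sequencing gel beside an A+G ladder and were imaged by phosphorimager.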
# HFF [12] = test: Cytotoxicity against HFF cells at 0.5 to 8 uM after 72 hrs by MTT assay; assay type: cell-based; conditions: human
# Outline: (§3)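 Cells were seeded at 15.0 × 10³/well and grown 72 h to >70% confluency. They were treated with ligand or 0.1% DMSO in 10% FBS for 72 h at 37 °C, 5% CO2, then given fresh DMEM/10% FBS. MTT (5 mg/mL stock) was added for 4 h, formazan dissolved in DMSO, and read at 595 nm. Viability was normalized to untreated cells after DMSO-blank subtraction. Doses were run in triplicate, with at least three independent experiments.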
# HEK-293T [13] = test: Cytotoxicity against transformed HEK293T cells at 0.5 to 8 uM after 72 hrs by MTT assay; assay type: functional, cell-based; conditions: Homo sapiens; outline: as §3
# A549 [14] = test: Cytotoxicity against human A549 cells at 0.5 to 8 uM after 72 hrs by MTT assay; assay type: functional, cell-based; outline: as §3
# HeLa [15] = test: Cytotoxicity against human HeLa cells at 0.5 to 8 uM after 72 hrs by MTT assay; assay type: functional, cell-based; outline: as §3
# HEK-293T [16] = test: Cytotoxicity against transformed HEK293T cells after 72 hrs by MTT assay; assay type: functional, cell-based; conditions: Homo sapiens; outline: as §3
# A549 [17] = test: Cytotoxicity against human A549 cells after 72 hrs by MTT assay; assay type: functional, cell-based; conditions: A549, 72 h; outline: as §3
# HeLa [18] = test: Cytotoxicity against human HeLa cells after 72 hrs by MTT assay; assay type: functional, cell-based; outline: as §3
# HeLa [19] = test: Induction of apoptosis in human HeLa cells at 10 uM after 12 hrs by Annexin V and propidium iodide staining based FACS analysis; assay type: functional
# Outline: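 HeLa cells were seeded at 0.25 million per well, and after 24 h exposed to 10 μM ligand for 12 h. Cells were washed, trypsinized and resuspended in HEPES binding buffer (0.14 M NaCl, 2.5 mM CaCl2). They were stained with Annexin V-FITC and PI (final 1 μg/mL, 5 min), then analyzed by flow cytometry. Gated Annexin-only-positive cells were scored as apoptotic.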
# [20] = Drug uptake in nucleus of human HeLa cells at 10 uM after 12 hrs by confocal microscopy; assay type: ADME, cell-based
# Outline: (§4)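 Cells were grown on glass coverslips and treated with 10 μM ligand for 12 h. They were washed in DPBS, fixed in 4% paraformaldehyde for 10 min, and permeabilized with 0.1% Triton X-100 for 5 min. Nuclei were counterstained with propidium iodide. Blue ligand fluorescence and nuclear localization were imaged by confocal microscopy.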
# [21] = Drug uptake in nucleus of human HeLa cells at 10 uM after 12 hrs by propidium iodide staining; assay type: ADME, cell-based; outline: as §4
# [22] = Drug uptake in cytoplasm of HFF cells at 10 uM after 12 hrs by confocal microscopy; assay type: ADME, cell-based; conditions: human; outline: as §4
# HeLa [23] = test: Induction of apoptosis in human HeLa cells assessed as nuclear fragmentation at 10 uM after 12 hrs by propidium iodide staining based FACS analysis; assay type: functional, cell-based
# HFF [24] = test: Induction of apoptosis in HFF cells assessed as nuclear fragmentation at 10 uM after 12 hrs by propidium iodide staining based FACS analysis; assay type: cell-based; conditions: human
# Calf thymus DNA [25] = test: Binding affinity to calf thymus DNA in 10 mM pH 7.4 Tris-Hcl buffer containing 0.1 mM EDTA and 40 mM NaCl by fluorescence spectroscopy; assay type: nucleic-acid assay, Bos taurus; outline: as §1
# [26] = Selectivity index, ratio of Kd for calf thymus DNA to Kd for human Hum21 [5'-G3(T2AG3)3-3'] G-quadruplex DNA
# Outline: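 Selectivity is the ratio of fluorescence-titration Kd for CT DNA (Tris-HCl pH 7.4, 40 mM NaCl, 0.1 mM EDTA) to Kd for preformed Hum21 G4 DNA (Tris-HCl pH 7.4, 0.1 M NaCl/KCl, 0.1 mM EDTA).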
# [27] = biological target: T1, Telomerase reverse transcriptase (Homo sapiens, UniProt O14746); test: Inhibition of telomerase isolated form human A549 cells by TRAP-LIG assay
# T1 sequence (O14746 whole entry): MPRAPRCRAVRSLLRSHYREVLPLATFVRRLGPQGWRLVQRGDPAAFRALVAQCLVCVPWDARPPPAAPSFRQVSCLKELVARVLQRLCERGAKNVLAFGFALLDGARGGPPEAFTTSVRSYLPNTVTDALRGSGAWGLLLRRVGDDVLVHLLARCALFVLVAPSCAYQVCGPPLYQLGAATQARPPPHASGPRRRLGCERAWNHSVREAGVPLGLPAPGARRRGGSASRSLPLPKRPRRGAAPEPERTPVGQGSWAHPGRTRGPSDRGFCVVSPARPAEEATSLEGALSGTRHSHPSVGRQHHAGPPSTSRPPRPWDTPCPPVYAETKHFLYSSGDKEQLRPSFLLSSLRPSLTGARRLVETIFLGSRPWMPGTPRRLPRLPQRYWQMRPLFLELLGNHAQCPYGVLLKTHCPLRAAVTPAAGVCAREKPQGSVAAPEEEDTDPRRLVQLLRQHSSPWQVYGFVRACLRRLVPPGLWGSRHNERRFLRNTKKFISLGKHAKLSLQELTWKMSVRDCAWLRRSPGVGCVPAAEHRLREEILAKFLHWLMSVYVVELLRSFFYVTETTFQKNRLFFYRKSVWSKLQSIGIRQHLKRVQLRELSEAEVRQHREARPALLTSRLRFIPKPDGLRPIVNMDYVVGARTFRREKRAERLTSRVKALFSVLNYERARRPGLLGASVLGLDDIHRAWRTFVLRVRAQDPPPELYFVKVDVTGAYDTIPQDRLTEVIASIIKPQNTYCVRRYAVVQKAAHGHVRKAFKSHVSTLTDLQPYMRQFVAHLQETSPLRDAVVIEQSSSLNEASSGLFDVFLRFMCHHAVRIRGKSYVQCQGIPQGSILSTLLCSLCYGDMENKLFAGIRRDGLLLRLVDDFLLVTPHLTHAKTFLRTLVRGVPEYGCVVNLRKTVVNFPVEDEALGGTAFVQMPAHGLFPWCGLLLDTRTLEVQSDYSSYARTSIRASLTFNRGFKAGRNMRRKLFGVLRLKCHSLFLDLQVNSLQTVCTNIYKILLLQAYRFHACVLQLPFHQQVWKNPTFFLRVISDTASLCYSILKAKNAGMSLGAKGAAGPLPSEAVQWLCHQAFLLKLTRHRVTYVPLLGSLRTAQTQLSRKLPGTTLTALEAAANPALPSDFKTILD
# HeLa [28] = test: Cytotoxicity against human HeLa cells at 2 and 5 uM after 15 days by MTT assay
# [29] = biological target: T1, Telomerase reverse transcriptase; test: Total inhibition of telomerase isolated form human A549 cells by TRAP-LIG assay
# HEK-293T [30] = test: Cytotoxicity against transformed HEK293T cells at 2 and 5 uM after 15 days by MTT assay; conditions: Homo sapiens
# Calf thymus DNA [31] = test: Binding affinity to calf thymus DNA in 10 mM pH 7.4 Tris-Hcl buffer containing 0.1 mM EDTA and 40 mM NaCl by CD spectroscopy; conditions: Bos taurus
# [32] = Binding affinity to human Hum21 [5'-G3(T2AG3)3-3'] G-quadruplex DNA at 5 uM in 10 mM pH 7.4 Tris-Hcl buffer containing 0.1 mM EDTA and 0.1 M KCl by UV-Vis absorption sperctrometry
# [33] = Binding affinity to human Hum21 [5'-G3(T2AG3)3-3'] G-quadruplex DNA at 5 uM in 10 mM pH 7.4 Tris-Hcl buffer containing 0.1 mM EDTA and 0.1 M NaCl by UV-Vis absorption sperctrometry
# Homo sapiens [34] = species: Homo sapiens; test: Stabilization of 32P-ATP labeled human Hum21 [5'-G3(T2AG3)3-3'] G-quadruplex DNA assessed as protection against S1 nuclease-mediated degradation at 2.5 to 7.5 uM pre-incubated for 4 hrs before S1 nuclease addition by PAGE method; outline: as §2
Kd [1],Kd [2],Activity (Calf thymus DNA [3]),DC50 [4],Activity (Homo sapiens [7]),Activity (Homo sapiens [8]),ΔTm (Homo sapiens [9]),ΔTm (Homo sapiens [10]),Ratio [26],IC50 [27],concentration giving total telomerase inhibition [29],Activity (Calf thymus DNA [31]),Kd [32],Kd [33],DC50 [5],DC50 [6],SMILES,Activity (HFF [12]),Kd (Calf thymus DNA [25]),inhibition (HeLa [28]),inhibition (HEK-293T [30]),further results
80 nM,30 nM,inactive,1120 nM,Active,Active,15 °C,19 °C,500,600 nM,1 µM,inactive,30 nM,50 nM,–,–,CN1CCN(CCCCn2c3ccc(-c4nc5cc(N6CCN(CCO)CC6)ccc5[nH]4)cc3c3cc(-c4nc5cc(N6CCN(CCO)CC6)ccc5[nH]4)ccc32)CC1,Non-toxic,25000 nM,Active,Active,DC50 ([5]; read-out: DC50): 7710 nM; DC50 ([6]; read-out: DC50): > 8000 nM; Activity (Homo sapiens [11]): Active; Activity (HEK-293T [13]): Active; Activity (A549 [14]): Active; Activity (HeLa [15]): Active; IC50 (HEK-293T [16]): 8000 nM; IC50 (A549 [17]): 8000 nM; IC50 (HeLa [18]): 8000 nM; Activity (HeLa [19]): 55%; Drug uptake [20]: Active; Drug uptake [21]: Active; Drug uptake [22]: Active; Activity (HeLa [23]): Active; Activity (HFF [24]): Non-toxic
150 nM,100 nM,inactive,610 nM,Active,inactive,12 °C,16 °C,576,900 nM,1 µM,inactive,130 nM,340 nM,Not Active,Not Active,CN1CCN(CCCCn2c3ccc(-c4nc5cc(N6CCN(C)CC6)ccc5[nH]4)cc3c3cc(-c4nc5cc(N6CCN(C)CC6)ccc5[nH]4)ccc32)CC1,Non-toxic,196000 nM,Active,Active,Activity (Homo sapiens [34]): Active; Activity (HEK-293T [13]): Active; Activity (A549 [14]): Active; Activity (HeLa [15]): Active; IC50 (HEK-293T [16]): 8000 nM; IC50 (A549 [17]): 8000 nM; IC50 (HeLa [18]): 8000 nM; Activity (HeLa [19]): 25%; Drug uptake [20]: Active; Drug uptake [21]: Active; Drug uptake [22]: Active; Activity (HeLa [23]): Active; Activity (HFF [24]): Non-toxic
190 nM,–,inactive,1010 nM,Active,–,8 °C,7 °C,650,1600 nM,3 µM,inactive,330 nM,480 nM,Not Active,Not Active,CN1CCN(CCCCn2c3ccc(-c4nc5cc(N6CCOCC6)ccc5[nH]4)cc3c3cc(-c4nc5cc(N6CCOCC6)ccc5[nH]4)ccc32)CC1,–,312000 nM,Active,Active,–
180 nM,150 nM,inactive,1360 nM,Active,–,10 °C,10 °C,234,1800 nM,3 µM,Active,230 nM,380 nM,Not Active,Not Active,CN1CCN(CCCCn2c3ccc(-c4nc5cc(-c6nc7cc(N8CCN(C)CC8)ccc7[nH]6)ccc5[nH]4)cc3c3cc(-c4nc5cc(-c6nc7cc(N8CCN(C)CC8)ccc7[nH]6)ccc5[nH]4)ccc32)CC1,–,89000 nM,Active,Active,–
